Screens (PubChem BioAssay)
Many of the other results were omitted from the sample, so hits are more common in it than they were.
Jurkat NFkB inh: lowers PMA/ionomycin-induced NF-kB signal in Jurkat cells; PMA/ionomycin-induced NF-kB luciferase reporter, luminescence; inhibition, % at 4 µM; actives 0.53% (n = 330,000); in the data active = inhibition above about 50%
UPR XBP1 act: adaptive UPR (XBP1) activation; activation, % at 20 µM; CHO-XBP1 luciferase reporter, IRE1-XBP1 UPR activation, luminescence; percent of tunicamycin response, DMSO as zero; AID 463104; actives 0.33% (n = 330,000);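 active = versus positive control, 20 µM dose yields 30% or more activation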;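 note: 100% = tunicamycin at 10 µg/mL and 0% = DMSO only wells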
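Signal: luciferase luminescence; Assay system: CHO-XBP1 luciferase reporter cells; Amount: one thousand reporter cells per well; Dosing: 20 µM single concentration, DMSO 1%; Benchmarks: high control tunicamycin 10 µg/mL final, low control DMSO vehicle only; Schedule: 6 h compound exposure at 37 °C, 5% CO2; Evaluation: percent activation relative to tunicamycin reference.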
CHOP inhibitor: blocks CHOP induction under ER stress; CHO-K1 CHOP-promoter luciferase, tunicamycin-induced, 15-18 h; inhibition, % at 10 µM; actives 3.8% (n = 220,000);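 active = compounds that reduced the stress-induced luciferase reporter signal by more than about 70% of percent inhibition, limit read from the data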;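 note: 0% = tunicamycin plus vehicle and 100% = wells without tunicamycin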
CHOP UPR activ: activators of apoptotic arm of unfolded protein response (CHOP); actives 0.34% (n = 330,000); activation, % at 10 µM; CHO-CHOP luciferase reporter, UPR activation, luminescence; percent of tunicamycin response over DMSO baseline; AID 449763;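 active = at 10 µM dose, activation of 40% or more, normalized to positive control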;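 note: 100% = tunicamycin at 10 µg/mL and 0% = DMSO alone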
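Evaluation: % reporter activation, DMSO baseline versus tunicamycin full activation; System: CHO-CHOP luciferase reporter cell line; Input: 500 cells/well; Incubation: 6 h compound treatment, 37 °C; Measured by: Steady-Glo luciferase luminescence; Dosing: one dose, 10 µM in 0.5% DMSO; Buffer or medium: F12 medium, 10% FBS; Benchmarks: positive tunicamycin 10 µg/mL, negative DMSO alone.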
697 NFkB inh: lowers PMA/ionomycin-induced NF-kB signal in 697 B cells; inhibition, % at 4 µM; 697 B-cell NF-kB luciferase reporter, 16 h; actives 0.33% (n = 330,000); AID 435022; in the data active = inhibition above about 35%
CHOP inh conf: confirmation of CHOP induction inhibitors; shares compounds with CHOP inhibitor; CHO-CHOP promoter luciferase reporter, tunicamycin-induced, luminescence; inhibition, % at 10 µM; actives 45% (n = 2,100); AID 504437;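 active = mean of three repeat readings of reporter signal inhibition above a set limit, cut at about 70% in these data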;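 note: 0% = tunicamycin plus vehicle and 100% = wells lacking tunicamycin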
Jurkat NFkB conf: lowers PMA/ionomycin-induced NF-kB signal in Jurkat cells. inhibition, % at 4 µM. AID 435020. actives 27% (n = 2,700). Jurkat NF-kB luciferase, 16 h. shares compounds with Jurkat NFkB inh;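 active = inhibition reaching about 45% at 4 µM in either replicate, limit read from the data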;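 note: plate controls were PMA/ionomycin stimulated DMSO wells for no effect and unstimulated DMSO wells for full effect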
697 NFkB conf: inhibitors of the PMA/ionomycin-induced NF-kB reporter in 697 B cells, retest | shares compounds with 697 NFkB inh | 697 B-cell NF-kB luciferase, 16 h | inhibition, % at 4 µM | actives 35% (n = 2,000); in the data active = inhibition mostly above about 28%, no sharp cut-off; inactive = mostly below about 22%
UPR CHOP confirm: apoptotic UPR (CHOP) activation, confirmed; shares compounds with CHOP UPR activ; actives 64% (n = 1,000); CHO-CHOP cells, CHOP-luciferase reporter luminescence; percent of tunicamycin response, DMSO as zero; activation, % at 10 µM; in the data active = activation above about 33%;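 note: 0% = DMSO wells and 100% = tunicamycin 10 µg/mL wells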
XBP1 UPR conf: adaptive UPR (XBP1) activation, confirmed | shares compounds with UPR XBP1 act | CHO-XBP1 IRE1-XBP1 luciferase reporter, luminescence | activation, % at 20 µM | actives 63% (n = 1,000) | AID 485299;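 active = reporter signal at least 30% of the positive control's activation in two or more of four replicate wells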;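 note: plate controls were DMSO negative control for no effect and tunicamycin 10 µg/mL positive control for full effect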
* hit, by the source's call; i = inactive; · = no result shown.

SMILES	Jurkat NFkB inh	UPR XBP1 act	CHOP inhibitor	CHOP UPR activ	697 NFkB inh	CHOP inh conf	XBP1 UPR conf	others
COc1cc(/C=C(\C#N)c2nc3ccccc3[nH]2)cc(Br)c1OCc1ccc(F)cc1	7	110*	104*	1	7	84*	128*
COc1cccc(CNC(=O)CN2C(=O)COc3ccc(S(=O)(=O)N4CCOCC4)cc32)c1	5	0	·	1	3	·	·
O=C(C(=O)N1CCN(c2cccc(Cl)c2)CC1)c1cn(CC(=O)N2CCOCC2)c2ccccc12	11	-6	·	2	2	·	·
Cc1ccc2c(c1)N(C)/C(=C/c1cccc[n+]1CCO)S2	33	2	·	-2	-17	·	·
COc1ccc(Cn2c(SCc3ccccc3C)nc3cc(OC)c(OC)cc3c2=N)cc1	19	115*	107*	16	-33	120*	61*
O=c1c2ccccc2oc2ccc(C#CC3(O)CCCCC3)cc12	-161	-3	·	-3	-180	·	·	Jurkat NFkB conf=15
Oc1ccc(/C=N/Nc2nc(N3CCCCCC3)nc(N3CCCCCC3)n2)c(O)c1	-19	39*	103*	11	-19	98*	11
COc1ccc2cc(C)c3nnc(SCC(=O)Nc4nc(-c5ccc(F)cc5)cs4)n3c2c1	5	216*	105*	160*	1	7	216*	UPR CHOP confirm=88*
CCc1cc2c(C)ccc(C)c2nc1SCC(=O)Nc1c[nH]c(=O)[nH]c1=O	-7	52*	101*	0	20	40	37*
O=C(Nc1nc2ccccc2s1)c1ccc(OCC2CCCO2)cc1 (configuration not stated)	-130	-3	26	2	-401	·	·	697 NFkB conf=-373
CCn1c(=O)c(C(=O)Nc2nc3ccccc3[nH]2)c(O)c2ccccc21	13	78*	·	11	10	120*	14
CCOc1ccc(C(=O)Nc2ccc(NC(=O)c3ccco3)c(Cl)c2)cc1Cl	-7	48*	101*	13	5	60	120*
Cc1nc(SCC(=O)Nc2ccc(F)cc2)c(C#N)c(C)c1CC(=O)c1ccc(Br)cc1	26	98*	103*	57*	24	97*	68*	UPR CHOP confirm=35*
CCOC(=O)c1c2ccc(OCC(=O)N/N=C/c3ccc(C)cc3)cc2n2ccccc12	6	123*	104*	158*	13	114*	106*	UPR CHOP confirm=61*
CC(=O)NC(Cc1c[nH]c2ccccc12)C(=O)N1CCN(S(=O)(=O)c2ccccc2)CC1 (configuration not stated)	5	-1	·	0	11	·	·
O=C(/C=C\c1cn(-c2ccccc2)nc1-c1ccccc1)Nc1nccs1	-17	106*	108*	51*	-7	105*	113*	UPR CHOP confirm=18
Cc1ccnc(NC(=S)NC(=O)c2cccs2)c1	-201	-1	-4	3	-181	·	·	Jurkat NFkB conf=-83
Cc1ccc(OCCn2cc(C(=S)N3CCCC3)c3ccccc32)cc1C	-58	1	44	0	i	·	·	697 NFkB conf=7
O=C(O)C(=O)/C(=C\c1ccc(Cl)cc1)c1ccc2ccccc2n1	-156	0	4	1	-84	·	·	Jurkat NFkB conf=-54
CCN(Cc1ccccc1)c1ccc(/C=C(\C#N)c2ccccn2)cc1	-165	-1	-28	7	-271	·	·	Jurkat NFkB conf=-90;697 NFkB conf=-221
O=C(/C=C/c1ccccc1)NC(NC(=S)Nc1cccc(Cl)c1)C(Cl)(Cl)Cl (configuration not stated)	-7	51*	111*	36	-26	42	30*
Cc1ccc(-c2nnc(-c3ccc(NC(=O)Cc4cccs4)cc3)o2)cc1	-28	142*	105*	41*	-10	102*	52*	UPR CHOP confirm=15
CCOc1ccc(/C=C/C(O)=C2/C(=O)NC3(C)CC2c2ccccc2O3)cc1OC (configuration not stated)	64*	41*	96*	46*	-8	64	46*	Jurkat NFkB conf=-15;UPR CHOP confirm=19
c1ccc(NC2=Nc3cccc4cccc2c34)cc1	-6	1	34	1	6	·	·
CC(=O)Nc1ccc(NC(=O)C(C)OC(=O)/C=C/c2cn(-c3ccccc3)nc2-c2cccnc2)cc1 (configuration not stated)	-8	36*	104*	2	5	48	17
SMILES	Jurkat NFkB inh	UPR XBP1 act	CHOP inhibitor	CHOP UPR activ	697 NFkB inh	CHOP inh conf	XBP1 UPR conf	others
Nc1c(C(=O)Nc2ccc(S(=O)(=O)N3CCCC3)cc2)sc2nc3ccc(OC(F)(F)F)cc3cc12	-1	194*	106*	311*	-16	112*	162*	UPR CHOP confirm=72*
COc1ccc(OCc2n(CC(=O)OC3CC(C)CCC3C(C)C)c3ccccc3[n+]2C)cc1 (configuration not stated)	13	36*	97*	2	-44	95*	32*
CCOc1ccc(NC(=O)CSc2nnc(C)n2CC)cc1	-10	-6	·	1	8	·	·
CN1C(=O)C(O)(C2CCCCCC2=O)c2ccccc21 (configuration not stated)	2	0	·	0	7	·	·
c1ccc(-c2cn3c(n2)-c2ccccc2C3)cc1	-160	-3	20	-3	-222	·	·	Jurkat NFkB conf=-147
O=C(Oc1ccc2c(=O)c(Oc3ccc4ccccc4c3)coc2c1)c1cncc(Br)c1	-9	-1	-11	1	-4	·	·
COc1ccccc1C1c2ccc3ccccc3c2Oc2ncn(CCCO)c(=N)c21 (configuration not stated)	18	1	·	2	-31	·	·
O=C(NC1CCCC1)C(c1ccc(F)cc1)N(Cc1ccc(F)cc1)C(=O)c1ccn[nH]1 (configuration not stated)	-3	-3	-6	0	8	·	·
O=C(Nc1ccc(O)c(-c2nc3ccccc3s2)c1)c1cc(=O)c2ccccc2o1	18	42*	108*	1	9	21	94*
O=C(CSc1nnc(CNC(=O)C23CC4CC(CC(C4)C2)C3)n1-c1ccccc1)Nc1ccc(F)cc1	2	-1	51	-1	0	·	·
